Measurements from ChEMBL document CHEMBL1157699, “New small-size peptides possessing antifungal activity” (Bioorg Med Chem, 2010).
Residues, ends and D or L forms follow the SMILES beside them.

How the values were obtained:
[1] = test system: Cryptococcus neoformans; assay: Antifungal activity against Cryptococcus neoformans ATCC 32264 assessed as inhibition of fungal growth at 100 uM after 48 hrs by microbroth dilution method; format: functional; details: ATCC 32264, 48 h
How it was run: (§1)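 Cryptococcus run by CLSI M-27 A2 microbroth dilution in RPMI-1640. Peptide was diluted from DMSO stock to final 200, 100, 50, 25, 12.5, 6.25 and 3.125 µM. Inoculum was 1–5 × 10^3 CFU/ml from 24 h, 35 °C Sabouraud-chloramphenicol slants. Incubation was 48 h at 35 °C, moist and dark. % inhibition was taken from OD405 against a DMSO-containing growth control. Amphotericin B served as the positive control; tests in duplicate.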

[2] = test system: Cryptococcus neoformans; assay: Antifungal activity against Cryptococcus neoformans ATCC 32264 assessed as inhibition of fungal growth at 200 uM after 48 hrs by microbroth dilution method; format: functional; details: ATCC 32264, 48 h; how it was run: as §1
[3] = test system: Cryptococcus neoformans; assay: Antifungal activity against Cryptococcus neoformans ATCC 32264 assessed as inhibition of fungal growth at 50 uM after 48 hrs by microbroth dilution method; format: functional; details: ATCC 32264, 48 h; how it was run: as §1
[4] = test system: Cryptococcus neoformans; assay: Antifungal activity against Cryptococcus neoformans ATCC 32264 assessed as inhibition of fungal growth at 6.25 uM after 48 hrs by microbroth dilution method; format: functional; details: ATCC 32264, 48 h; how it was run: as §1
[5] = test system: Cryptococcus neoformans; assay: Antifungal activity against Cryptococcus neoformans ATCC 32264 assessed as inhibition of fungal growth at 25 uM after 48 hrs by microbroth dilution method; format: functional; details: ATCC 32264, 48 h; how it was run: as §1
[6] = test system: Cryptococcus neoformans; assay: Antifungal activity against Cryptococcus neoformans ATCC 32264 assessed as inhibition of fungal growth at 12.5 uM after 48 hrs by microbroth dilution method; format: functional; details: ATCC 32264, 48 h; how it was run: as §1
[7] = test system: Cryptococcus neoformans; assay: Antifungal activity against Cryptococcus neoformans ATCC 32264 assessed as inhibition of fungal growth at 3.125 uM after 48 hrs by microbroth dilution method; format: functional; details: ATCC 32264, 48 h; how it was run: as §1
[8] = test system: Candida albicans; assay: Antifungal activity against Candida albicans ATCC 10231 assessed as inhibition of fungal growth at 25 uM after 24 hrs by microbroth dilution method; format: functional; details: ATCC 10231, 24 h
How it was run: (§2)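 CLSI M-27 A2 broth microdilution in RPMI-1640. Peptides were taken from DMSO stocks to final 200–3.125 µM (twofold series). Inoculum was 1–5 × 10^3 CFU/ml from 24 h Sabouraud-chloramphenicol slant cultures at 35 °C. Plates were incubated 24 h at 35 °C in a moist dark chamber. OD405 was read, and % inhibition was taken against a DMSO-matched growth control. Amphotericin B served as the positive control; duplicates.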

[9] = test system: Candida albicans; assay: Antifungal activity against Candida albicans ATCC 10231 assessed as inhibition of fungal growth at 200 uM after 24 hrs by microbroth dilution method; format: functional; details: ATCC 10231, 24 h; how it was run: as §2
[10] = test system: Candida albicans; assay: Antifungal activity against Candida albicans ATCC 10231 assessed as inhibition of fungal growth at 12.5 uM after 24 hrs by microbroth dilution method; format: functional; details: ATCC 10231, 24 h; how it was run: as §2
[11] = test system: Candida albicans; assay: Antifungal activity against Candida albicans ATCC 10231 assessed as inhibition of fungal growth at 100 uM after 24 hrs by microbroth dilution method; format: functional; details: ATCC 10231, 24 h; how it was run: as §2
[12] = test system: Candida albicans; assay: Antifungal activity against Candida albicans ATCC 10231 assessed as inhibition of fungal growth at 50 uM after 24 hrs by microbroth dilution method; format: functional; details: ATCC 10231, 24 h; how it was run: as §2
[13] = test system: Candida albicans; assay: Antifungal activity against Candida albicans ATCC 10231 assessed as inhibition of fungal growth after 24 hrs by microbroth dilution method; format: functional; details: ATCC 10231, 24 h; for MIC: read-out: MIC100; how it was run: as §2
[14] = Toxicity in Poecilia reticulata assessed as mortality at 16.4 ug/ml after 24 hrs; format: organism-based; details: in vivo, read-out: Activity
How it was run: (§3)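 Acute toxicity in guppy (P. reticulata): 10 fish per concentration held in jars with the test solution for 96 h. Peptide added from aqueous stock diluted in DMSO to the final concentration. Dead fish counted and removed every 24 h, and condition noted. Percent mortality recorded at 96 h. Two experiments, each in triplicate.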

[15] = test system: Cryptococcus neoformans; assay: Antifungal activity against Cryptococcus neoformans ATCC 32264 assessed as inhibition of fungal growth after 48 hrs by microbroth dilution method; format: functional; details: ATCC 32264, 48 h; for MIC: read-out: MIC100; how it was run: as §1
[16] = Toxicity in Poecilia reticulata assessed as mortality at 16.4 ug/ml after 72 hrs; format: organism-based; details: in vivo, read-out: Activity; how it was run: as §3
[17] = Toxicity in Poecilia reticulata assessed as mortality at 16.4 ug/ml after 48 hrs; format: organism-based; details: in vivo, read-out: Activity; how it was run: as §3
[18] = Toxicity in Poecilia reticulata assessed as mortality at 16.4 ug/ml after 96 hrs; format: organism-based; details: in vivo, read-out: Activity; how it was run: as §3
[19] = Toxicity in Poecilia reticulata assessed as mortality at 13.6 ug/ml after 96 hrs; format: organism-based; details: in vivo, read-out: Activity; how it was run: as §3
[20] = Toxicity in Poecilia reticulata assessed as mortality at 13.6 ug/ml after 24 hrs; format: organism-based; details: in vivo, read-out: Activity; how it was run: as §3
[21] = Toxicity in Poecilia reticulata assessed as mortality at 13.6 ug/ml after 48 hrs; format: organism-based; details: in vivo, read-out: Activity; how it was run: as §3
[22] = Toxicity in Poecilia reticulata assessed as mortality at 13.6 ug/ml after 72 hrs; format: organism-based; details: in vivo, read-out: Activity; how it was run: as §3
[23] = Toxicity in Poecilia reticulata assessed as mortality at 22.8 ug/ml after 96 hrs; format: organism-based; details: in vivo, read-out: Activity; how it was run: as §3
[24] = Toxicity in Poecilia reticulata assessed as mortality at 22.8 ug/ml after 24 hrs; format: organism-based; details: in vivo, read-out: Activity; how it was run: as §3
[25] = Toxicity in Poecilia reticulata assessed as mortality at 22.8 ug/ml after 72 hrs; format: organism-based; details: in vivo, read-out: Activity; how it was run: as §3
[26] = Toxicity in Poecilia reticulata assessed as mortality at 22.8 ug/ml after 48 hrs; format: organism-based; details: in vivo, read-out: Activity; how it was run: as §3

Molecule	inhibition at 100 µM [1]	inhibition at 200 µM [2]	inhibition at 50 µM [3]	inhibition at 6.25 µM [4]	inhibition at 25 µM [5]	inhibition at 12.5 µM [6]	inhibition at 3.125 µM [7]	inhibition at 25 µM [8]	inhibition at 200 µM [9]	inhibition at 12.5 µM [10]	inhibition at 100 µM [11]	inhibition at 50 µM [12]	also measured
C[C@H](N)C(=O)N[C@@H](C)C(=O)N[C@@H](C)C(=O)N[C@@H](C)C(N)=O (H-AAAA-NH2)	24.6%	25%	17.3%	12.4%	20.4%	11.8%	5.93%	–	–	–	–	–	–
C[C@H](N)C(=O)N[C@@H](C)C(=O)N[C@@H](C)C(=O)N[C@@H](CCCCN)C(N)=O (H-AAAK-NH2)	62%	70.6%	57.9%	0%	43%	31.1%	0%	–	–	–	–	–	–
CC[C@H](C)[C@H](NC(=O)[C@@H](N)CCCCN)C(=O)N[C@@H](CCC(N)=O)C(=O)N[C@@H](CCCNC(=N)N)C(N)=O (H-KIQR-NH2)	44.1%	47.6%	30.9%	21.2%	26.9%	25.1%	20.9%	–	–	–	–	–	–
CC[C@H](C)[C@H](NC(=O)[C@H](CCC(N)=O)NC(=O)[C@@H](N)CCCCN)C(=O)N[C@@H](CCCCN)C(N)=O (H-KQIK-NH2)	0%	3.72%	0%	0%	0%	0%	0%	–	–	–	–	–	–
C[C@H](NC(=O)[C@H](C)NC(=O)[C@H](C)NC(=O)[C@@H](N)CCCNC(=N)N)C(N)=O (H-RAAA-NH2)	8.45%	38.4%	8.43%	4.96%	8.9%	6.08%	0%	–	–	–	–	–	–
C[C@H](NC(=O)[C@H](C)NC(=O)[C@@H](N)CCCNC(=N)N)C(=O)N[C@@H](CCCCN)C(N)=O (H-RAAK-NH2)	69.7%	78.6%	67.5%	14.1%	39.1%	26.3%	0%	–	–	–	–	–	–
CC[C@H](C)[C@H](NC(=O)[C@H](C)NC(=O)[C@@H](N)CCCNC(=N)N)C(=O)N[C@@H](CCCCN)C(N)=O (H-RAIK-NH2)	29.1%	34.6%	0%	0%	0%	0%	0%	–	–	–	–	–	–
CC[C@H](C)[C@H](NC(=O)[C@@H](NC(=O)[C@@H](N)CCCNC(=N)N)[C@@H](C)CC)C(=O)N[C@@H](CCCCN)C(N)=O (H-RIIK-NH2)	39.7%	42%	11.5%	14.5%	20.9%	12.6%	8.74%	–	–	–	–	–	–
C[C@H](NC(=O)[C@H](CCC(N)=O)NC(=O)[C@@H](N)CCCNC(=N)N)C(=O)N[C@@H](CCCCN)C(N)=O (H-RQAK-NH2)	0%	0%	0%	0%	0%	0%	0%	–	–	–	–	–	–
CC[C@H](C)[C@H](NC(=O)[C@H](CCC(N)=O)NC(=O)[C@@H](N)CCCNC(=N)N)C(=O)N[C@@H](CCCCN)C(N)=O (H-RQIK-NH2)	36.6%	55.4%	18.4%	19.9%	17.5%	11.2%	12.2%	–	–	–	–	–	–
CC[C@H](C)[C@H](NC(=O)[C@H](CCC(N)=O)NC(=O)[C@@H](N)CCCNC(=N)N)C(=O)N[C@@H](CCCNC(=N)N)C(N)=O (H-RQIR-NH2)	40.2%	65.7%	18.8%	0%	19.3%	3.34%	0%	–	–	–	–	–	–
C[C@@H]1[C@H](O)[C@@H](C)/C=C/C=C/C=C/C=C/C=C/C=C/C=C/[C@H](O[C@@H]2O[C@H](C)[C@@H](O)[C@H](N)[C@@H]2O)C[C@@H]2O[C@](O)(C[C@@H](O)C[C@@H](O)[C@H](O)CC[C@@H](O)C[C@@H](O)CC(=O)O[C@H]1C)C[C@H](O)[C@H]2C(=O)O [AMPHOTERICIN B]	100%	100%	100%	100%	100%	100%	100%	100%	100%	100%	100%	100%	–
CC(=O)N1CCN(c2ccc(OCC3COC(Cn4ccnc4)(c4ccc(Cl)cc4Cl)O3)cc2)CC1 (stereo unspecified) [KETOCONAZOLE]	100%	100%	100%	100%	100%	100%	100%	100%	100%	100%	100%	100%	–
H-NRRMKWKK-NH2	34.8%	63.6%	23.3%	–	6.71%	6.64%	–	0%	11%	0%	4.59%	0%	–
H-RQIRRWWQW-NH2	100%	100%	100%	–	100%	83.3%	–	50.7%	100%	19.1%	100%	100%	MIC50 [13]: ≤ 25 µM; MIC [13]: 50 µM; mortality at 24 h, 16.4 ug/ml [14]: 0%; MIC50 [15]: ≤ 12.5 µM; MIC80 [15]: ≤ 12.5 µM; MIC [15]: 25 µM; mortality at 72 h, 16.4 ug/ml [16]: 0%; mortality at 48 h, 16.4 ug/ml [17]: 0%; mortality at 96 h, 16.4 ug/ml [18]: 0%
H-RQIRRWWQWRR-NH2	100%	100%	100%	–	100%	51.2%	–	46.6%	100%	22.9%	100%	100%	mortality at 96 h, 13.6 ug/ml [19]: 0%; MIC50 [13]: ≤ 25 µM; MIC [13]: 50 µM; mortality at 24 h, 13.6 ug/ml [20]: 0%; MIC50 [15]: ≤ 12.5 µM; MIC [15]: 25 µM; mortality at 48 h, 13.6 ug/ml [21]: 0%; mortality at 72 h, 13.6 ug/ml [22]: 0%
H-RQWKKWWQWRR-NH2	100%	100%	100%	–	100%	66.2%	–	67.9%	100%	35.7%	100%	100%	MIC50 [13]: ≤ 25 µM; MIC [13]: 50 µM; mortality at 96 h, 22.8 ug/ml [23]: 0%; MIC50 [15]: ≤ 12.5 µM; MIC [15]: 25 µM; mortality at 24 h, 22.8 ug/ml [24]: 0%; mortality at 72 h, 22.8 ug/ml [25]: 0%; mortality at 48 h, 22.8 ug/ml [26]: 0%
